From ChEMBL document CHEMBL3399922, “3-Oxoisoxazole-2(3H)-carboxamides and isoxazol-3-yl carbamates: Resistance-breaking acetylcholinesterase inhibitors targeting the malaria mosquito, Anopheles gambiae” (Bioorg Med Chem, 2015)
≈ marks a conversion by molar mass, not a printed value.

Columns and labels:
Anopheles gambiae [1] = assay: Tarsal contact toxicity in Anopheles gambiae Akron (MRA-913) assessed as mortality measured at 24 hrs by filter paper assay; format: functional
In short: (§1)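 Non-blood-fed adult females, 3–5 days old, followed a modified 2006 WHO tube assay. Filter papers (15 × 12 cm) were treated with ethanolic carbamate and dried overnight. Mosquitoes were exposed 1 h, then given 10% sugar water, at 24 ± 1 °C and 75% RH; mortality was read at 24 h. G3 used 20-25/batch in triplicate and Akron 10-15 in duplicate. LC50 was from probit analysis of typically 5-8 concentrations.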

Anopheles gambiae [2] = assay: Tarsal contact toxicity in Anopheles gambiae G3 (MRA-112) assessed as mortality measured at 24 hrs by filter paper assay; format: functional; in short: as §1
Anopheles gambiae [3] = assay: Tarsal contact toxicity in Anopheles gambiae G3 (MRA-112) assessed as mortality measured at 1000 ug/mL at 24 hrs by filter paper assay; format: functional; in short: as §1
Acetylcholinesterase = Acetylcholinesterase (Homo sapiens, UniProt P22303); assay: Inhibition of recombinant human AChE; design: unit not given here
[4] = Inhibition of recombinant Anopheles gambiae AChE G119S mutant compound incubated for up to 60 mins at approximately 10 mins interval; design: unit not given here
In short: (§2)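 Recombinant AgAChE enzymes were incubated with typically five inhibitor concentrations plus an inhibitor-free control. Residual activity v/v0 was read by Ellman assay against a time-matched control, at 23 ± 1°C, pH 7.7, 0.1% (v/v) DMSO. kobs is the slope of ln(v/v0) vs time, from at least two experiments. ki is the slope of kobs vs [I] in the linear, non-saturating range. Duplicate wells.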

Anopheles gambiae [5] = assay: Tarsal contact toxicity in Anopheles gambiae Akron (MRA-913) assessed as mortality measured at 1000 ug/mL at 24 hrs by filter paper assay; format: functional; in short: as §1
[6] = Inhibition of recombinant wild-type Anopheles gambiae AChE compound incubated for up to 6 min at approximately 1 min interval; design: unit not given here; in short: as §2
Anopheles gambiae [7] = assay: Tarsal contact toxicity in Anopheles gambiae Akron (MRA-913) assessed as mortality measured at 200 ug/mL at 24 hrs by filter paper assay; format: functional; in short: as §1

Sequence of Acetylcholinesterase (P22303 whole entry): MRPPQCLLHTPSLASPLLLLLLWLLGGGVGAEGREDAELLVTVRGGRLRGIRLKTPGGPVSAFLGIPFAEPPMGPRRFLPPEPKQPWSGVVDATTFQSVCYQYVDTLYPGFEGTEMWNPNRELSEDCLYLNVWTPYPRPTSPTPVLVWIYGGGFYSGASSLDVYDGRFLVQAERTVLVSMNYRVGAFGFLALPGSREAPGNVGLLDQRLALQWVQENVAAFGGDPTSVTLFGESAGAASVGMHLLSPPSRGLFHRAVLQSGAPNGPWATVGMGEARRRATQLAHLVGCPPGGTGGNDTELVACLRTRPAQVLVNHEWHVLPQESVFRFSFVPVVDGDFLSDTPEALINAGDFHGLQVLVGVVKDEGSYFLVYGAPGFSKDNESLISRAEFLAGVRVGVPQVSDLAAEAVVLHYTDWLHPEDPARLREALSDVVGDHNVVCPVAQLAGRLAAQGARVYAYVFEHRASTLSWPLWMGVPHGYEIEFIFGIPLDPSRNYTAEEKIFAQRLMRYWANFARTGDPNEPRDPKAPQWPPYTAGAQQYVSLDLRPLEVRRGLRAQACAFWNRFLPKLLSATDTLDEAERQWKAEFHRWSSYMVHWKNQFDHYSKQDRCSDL

| SMILES | LC50 (Anopheles gambiae [1]) [mg/L] | LC50 (Anopheles gambiae [2]) [mg/L] | mortality at 1000 µg/mL (Anopheles gambiae [3]) [%] | further results |
| --- | --- | --- | --- | --- |
| CNC(=O)Oc1cccc(C(C)(C)C)c1 | > 5000 | 37 (≈ 179 µM) |  |  |
| Cc1cc(OC(=O)N(C)C)no1 |  |  | 0 |  |
| CCC(C)n1cc(OC(=O)NC)cn1 (stereo not drawn) | 81 (≈ 411 µM) | 96 (≈ 487 µM) |  |  |
| Cc1cc(=O)n(C(=O)N(C)C)o1 |  |  | 0 |  |
| CN(C)C(=O)n1oc(C2CC2)cc1=O |  | 278 (≈ 1420 µM) |  | Ki (Acetylcholinesterase): 103; Ki [4]: 0.2; mortality at 1000 µg/mL (Anopheles gambiae [5]): 10%; Ki [6]: 50.5 |
| CC(C)c1cc(=O)n(C(=O)N(C)C)o1 | 182 (≈ 918 µM) | 316 (≈ 1590 µM) |  |  |
| CN(C)C(=O)n1oc(C2CCC2)cc1=O | 74 (≈ 352 µM) | 79 (≈ 376 µM) |  |  |
| CCC(C)c1cc(=O)n(C(=O)N(C)C)o1 (stereo not drawn) | 129 (≈ 608 µM) | 63 (≈ 297 µM) |  |  |
| CN(C)C(=O)n1oc(C2CCCC2)cc1=O | 118 (≈ 526 µM) | 105 (≈ 468 µM) |  |  |
| CCCC(C)c1cc(=O)n(C(=O)N(C)C)o1 (stereo not drawn) | 75 (≈ 331 µM) | 153 (≈ 676 µM) |  |  |
| CCC(CC)c1cc(=O)n(C(=O)N(C)C)o1 | 40 (≈ 177 µM) | 38 (≈ 168 µM) |  |  |
| CC(C)Cc1cc(=O)n(C(=O)N(C)C)o1 |  | 201 (≈ 947 µM) |  | Ki (Acetylcholinesterase): 30.9; mortality at 200 µg/mL (Anopheles gambiae [7]): 25%; Ki [4]: 0.55; Ki [6]: 252 |
| CCC(C)Cc1cc(=O)n(C(=O)N(C)C)o1 (stereo not drawn) |  |  | 0 |  |
| CN(C)C(=O)n1oc(CC(C)(C)C)cc1=O |  |  | 80 |  |
| CC(C)CCc1cc(=O)n(C(=O)N(C)C)o1 | 68 (≈ 301 µM) | 73 (≈ 323 µM) |  | Ki (Acetylcholinesterase): 80.9; Ki [4]: 0.4; Ki [6]: 266 |
| CN(C)C(=O)n1oc(CCC2CC2)cc1=O | 144 (≈ 642 µM) | 133 (≈ 593 µM) |  |  |
| CN(C)C(=O)n1oc(CCC2CCC2)cc1=O |  |  | 30 |  |
| CN(C)C(=O)n1oc(CCC2CCCC2)cc1=O |  |  | 0 |  |
| CCCC(C)c1cc(=O)n(C(=O)N2CCC2)o1 (stereo not drawn) |  |  | 78 |  |
| CCCC(C)c1cc(=O)n(C(=O)N(C)CC)o1 (stereo not drawn) | 614 (≈ 2560 µM) | 400 (≈ 1660 µM) |  |  |
| CCCC(C)c1cc(=O)n(C(=O)N(CC)CC)o1 (stereo not drawn) |  |  | 15 |  |
| CCCC(C)c1cc(=O)n(C(=O)N2CCCC2)o1 (stereo not drawn) |  |  | 77 |  |
| CCCC(C)c1cc(=O)n(C(=O)N2CCOCC2)o1 (stereo not drawn) |  |  | 45 |  |

| SMILES | LC50 (Anopheles gambiae [1]) [mg/L] | LC50 (Anopheles gambiae [2]) [mg/L] | mortality at 1000 µg/mL (Anopheles gambiae [3]) [%] | further results |
| --- | --- | --- | --- | --- |
| CN(C)C(=O)Oc1cc(C2CC2)on1 |  |  | 0 |  |
| CC(C)c1cc(OC(=O)N(C)C)no1 | 116 (≈ 585 µM) | 84 (≈ 424 µM) |  |  |
| CN(C)C(=O)Oc1cc(C2CCC2)on1 | 392 (≈ 1860 µM) | 349 (≈ 1660 µM) |  |  |
| CCC(C)c1cc(OC(=O)N(C)C)no1 (stereo not drawn) | 58 (≈ 273 µM) | 41 (≈ 193 µM) |  |  |
| CN(C)C(=O)Oc1cc(C2CCCC2)on1 |  |  | 60 |  |
| CCCC(C)c1cc(OC(=O)N(C)C)no1 (stereo not drawn) | 296 (≈ 1310 µM) | 234 (≈ 1030 µM) |  | Ki (Acetylcholinesterase): 50.9; Ki [4]: 30.6; Ki [6]: 416 |
| CCC(CC)c1cc(OC(=O)N(C)C)no1 |  |  | 70 |  |
| CCCCC(CC)c1cc(OC(=O)N(C)C)no1 (stereo not drawn) |  |  | 0 |  |
| CC(C)Cc1cc(OC(=O)N(C)C)no1 | 151 (≈ 711 µM) | 253 (≈ 1190 µM) |  |  |
| CCC(C)Cc1cc(OC(=O)N(C)C)no1 (stereo not drawn) |  |  | 30 |  |
| CN(C)C(=O)Oc1cc(CC(C)(C)C)on1 |  |  | 0 | Ki (Acetylcholinesterase): 0.44; Ki [4]: 0.05; Ki [6]: 0.12 |
| CC(C)CCc1cc(OC(=O)N(C)C)no1 | 429 (≈ 1900 µM) | 415 (≈ 1830 µM) |  |  |
| CN(C)C(=O)Oc1cc(CCC2CC2)on1 | 198 (≈ 883 µM) | 191 (≈ 852 µM) |  |  |
| CN(C)C(=O)Oc1cc(CCC2CCC2)on1 |  |  | 40 |  |
| CN(C)C(=O)Oc1cc(CCC2CCCC2)on1 |  | 674 (≈ 2670 µM) |  | Ki (Acetylcholinesterase): 13.1; Ki [4]: 0.12; Ki [6]: 0.6 |
| CCCC(C)c1cc(OC(=O)N(C)CC)no1 (stereo not drawn) | 574 (≈ 2390 µM) | 410 (≈ 1710 µM) |  |  |
| CCCC(C)c1cc(OC(=O)N2CCCC2)no1 (stereo not drawn) |  |  | 0 |  |
| CCCC(C)c1cc(OC(=O)N2CCOCC2)no1 (stereo not drawn) |  |  | 10 |  |
| CNC(=O)O/N=C/C(C)(C)SC [ALDICARB] | 32 (≈ 168 µM) | 70 (≈ 368 µM) |  |  |
| CNC(=O)Oc1cccc2c1OC(C)(C)O2 [BENDIOCARB] | > 5000 | 16 (≈ 71.7 µM) |  |  |
| CNC(=O)Oc1cccc2c1OC(C)(C)C2 [CARBOFURAN] | > 5000 | 16 (≈ 72.3 µM) |  |  |
| CNC(=O)Oc1ccccc1OC(C)C [PROPOXUR] | > 5000 | 39 (≈ 186 µM) |  |  |
